Assay results taken from ChEMBL document CHEMBL4118248, “Small Molecule Proprotein Convertase Subtilisin/Kexin Type 9 (PCSK9) Inhibitors: Hit to Lead Optimization of Systemic Agents” (J Med Chem, 2018).
Calls of active or inactive are those of the source. No cut-off for these calls is given here.

Columns and labels:
[1] = Permeability from apical to basolateral side in MDCK cells harboring MDR1; type: ADME, cell-based, Canis lupus familiaris; conditions: dog, read-out: permeability
How it was run: (§1)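 Bidirectional permeability across MDR1-transfected MDCK monolayers, apical-to-basolateral and basolateral-to-apical; Papp reported in 10^-6 cm/s.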

[2] = target: 80S Ribosome; assay: Binding affinity to 80S ribosome in human HuH7 cells assessed as inhibition of PCSK9 mRNA translation after overnight incubation by ELISA; type: cell-based; conditions: huh-7
How it was run: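 Huh7 cells kept in high-glucose DMEM, 10% BSA-free FBS, 2 mM L-glutamine, pen/strep at 37 °C, 5% CO2. Plated 7,500/well with compound or vehicle and incubated overnight (16-20 h). Secreted PCSK9 in the medium read by AlphaLISA: two antibodies to different mature-PCSK9 epitopes, biotinylated antibody 3 nM final, acceptor beads 10 µg/mL, 0.5 h rt; streptavidin donor beads 40 µg/mL, 1 h rt.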

[3] = target: T1, CYP1A2 (Homo sapiens, UniProt P05177); assay: Inhibition of CYP1A2 (unknown origin) at 3 uM relative to control; type: ADME
T1 sequence (P05177 whole entry): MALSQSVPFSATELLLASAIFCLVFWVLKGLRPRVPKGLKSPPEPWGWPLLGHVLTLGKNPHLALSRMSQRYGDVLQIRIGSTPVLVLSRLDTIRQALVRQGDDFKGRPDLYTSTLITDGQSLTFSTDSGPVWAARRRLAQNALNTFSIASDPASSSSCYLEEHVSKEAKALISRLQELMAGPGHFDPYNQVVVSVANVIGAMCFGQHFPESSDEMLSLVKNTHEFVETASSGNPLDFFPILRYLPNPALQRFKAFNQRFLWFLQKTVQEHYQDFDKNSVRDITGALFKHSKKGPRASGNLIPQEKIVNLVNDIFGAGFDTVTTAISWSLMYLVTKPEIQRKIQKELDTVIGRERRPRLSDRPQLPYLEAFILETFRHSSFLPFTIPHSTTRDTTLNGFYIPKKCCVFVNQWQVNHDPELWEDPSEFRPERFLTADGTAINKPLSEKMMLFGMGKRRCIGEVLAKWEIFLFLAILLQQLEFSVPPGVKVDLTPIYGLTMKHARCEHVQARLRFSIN
How it was run: (§2)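 Inhibition of CYP1A2, 2D6, 2C9 and 3A4 reported as IC50, or as percent inhibition at 3 µM.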

[4] = Fraction unbound in rat plasma; type: ADME, cell-free
How it was run: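 Unbound fraction measured in rat plasma.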

[5] = system: Rattus norvegicus; assay: Toxicity in Crl:CD(SD) rat assessed as single cell necrosis in crypt cells in ileum at 50 mg/kg/day, po daily via gavage for 14 days measured on day 15 post last dose; type: organism-based; conditions: in vivo, 336 h
[6] = target: T2, Voltage-gated inwardly rectifying potassium channel KCNH2 (Homo sapiens, UniProt Q12809); assay: Inhibition of dofetilide binding to human ERG by fluorescence polarization assay
[7] = target: 80S Ribosome; assay: Binding affinity of [3H]PF-06446846 to human 80S ribosome
[8] = system: Bone marrow cell; assay: Cytotoxicity against rat bone marrow cells assessed as reduction in cell viability after 72 hrs by CellTiter-Glo assay; type: cell-based
[9] = target: T2, Voltage-gated inwardly rectifying potassium channel KCNH2; assay: Inhibition of human ERG by patch clamp method
[10] = Permeability from basolateral to apical side in MDCK cells harboring MDR1; type: ADME, cell-based, Canis lupus familiaris; conditions: dog, read-out: permeability; how it was run: as §1
[11] = Cytotoxicity against human CD34-positive hematopoietic progenitor cells assessed as reduction in cell viability after 72 hrs by CellTiter-Glo assay; type: cell-based
[12] = target: CYP2D6 (Homo sapiens, UniProt P10635); assay: Inhibition of CYP2D6 (unknown origin) at 3 uM relative to control; type: ADME; how it was run: as §2
[13] = Total Cmax in Crl:CD(SD) rat at 50 mg/kg/day, po daily via gavage for 14 days measured on day 14 post last dose up to 24 hrs; type: ADME, organism-based; set-up: dose 50 mg/kg/day, route oral; conditions: in vivo
[14] = Selectivity index, ratio of IC50 for cytotoxicity against rat bone marrow cells to IC50 for 80S ribosome in human HuH7 cells harboring pCMV-truncated human PCSK9 (1 to 152 residues)-proLuc; type: toxicity, cell-based; conditions: read-out: Ratio IC50
[15] = Intrinsic clearance in human liver microsomes; type: ADME, microsome; conditions: read-out: CLH
[16] = system: Ribosome; assay: Binding affinity to 80S ribosome in rat IEC-6 cells assessed as induction of changes in Ndc80 nascent chain expression at 4 uM by ribosome profiling method; type: cell-based
How it was run: (§3)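 Rat IEC-6 cells exposed 1 h to 4 µM compound or vehicle, followed by ribosome profiling. Cumulative read fractions along annotated protein regions compared with vehicle. RPKM taken from reads 3' of the Dmax position when the Dmax Z-score is >2.0, otherwise 3' of codon 50.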

[17] = system: Rattus norvegicus; assay: Toxicity in Crl:CD(SD) rat at 50 mg/kg/day, po daily via gavage for 14 days; type: organism-based; conditions: in vivo, 336 h
[18] = Intrinsic clearance in rat liver microsomes; type: ADME, microsome; conditions: read-out: CLH
[19] = system: Mus musculus; assay: Inhibition of PCSK9 secretion in plasma of humanized PCSK9 C57BL6J mouse assessed as free plasma concentration required to show effect at 30 to 100 mg/kg, po via gavage measured up to 24 hrs by ELISA; type: functional
How it was run: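 Humanized PCSK9 mice given a single oral dose of 30 or 100 mg/kg, with vehicle group. Plasma PCSK9 followed over 0-24 h and normalized to t = 0. Free effective concentration derived from the whole time course with an indirect-effect PK/PD model.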

[20] = Apparent permeability in RRCK cells; type: ADME, cell-based, Canis lupus familiaris, MDCKII-LE; conditions: dog, MDCK
How it was run: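 Passive permeability measured in RRCK cells, a modified Madin-Darby canine kidney line; Papp reported in 10^-6 cm/s.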

[21] = Lipophilicity, log D of the compound by shake flask method; type: physicochemical; conditions: octanol/water
How it was run: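 LogD measured by the shake-flask method.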

[22] = system: Ribosome; assay: Binding affinity to 80S ribosome in rat IEC-6 cells assessed as induction of changes in Cox15 nascent chain expression at 4 uM by ribosome profiling method; type: cell-based; how it was run: as §3
[23] = system: Rattus norvegicus; assay: Toxicity in Crl:CD(SD) rat assessed as mortality at >= 150 mg/kg/day, po daily via gavage for 14 days measured on day 15 post last dose; type: organism-based; conditions: in vivo, 336 h
[24] = target: 80S Ribosome; assay: Binding affinity to 80S ribosome in human HuH7 cells harboring pCMV-truncated human PCSK9 (1 to 152 residues)-proLuc assessed as inhibition of PCSK9 mRNA translation after overnight incubation by luciferase reporter gene assay; type: cell-based; conditions: huh-7
How it was run: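 Huh7 cells stably carry human PCSK9 prodomain (aa 1-152) fused to firefly luciferase (aa 2-550) in pcDNA3.1, kept under 900 µg/mL Geneticin. Plated 10,000/well in phenol red-free DMEM/10% FBS and left 4 h, then compound added (top final 20 µM, 0.5% DMSO). Incubated overnight at 37 °C, luminescence read with SteadyGlo.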

[25] = system: IEC-6; assay: Cytotoxicity against rat IEC-6 cells assessed as reduction in cell viability after 3 days by CellTiter-Glo assay; type: cell-based; conditions: IEC-6, 72 h
How it was run: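 Rat intestinal epithelial IEC-6 cells; viability read by CellTiter-Glo ATP luminescence.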

[26] = system: Rattus norvegicus; assay: Toxicity in Crl:CD(SD) rat assessed as mortality at 500 mg/kg/day, po daily via gavage for 14 days; type: organism-based; conditions: in vivo, 336 h
How it was run: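 Rats dosed orally at 50, 150 and 500 mg/kg/day for 14 days; crypt epithelium of duodenum/jejunum examined histologically and mortality recorded.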

[27] = system: Rattus norvegicus; assay: Toxicity in Crl:CD(SD) rat at 50 mg/kg/day, po daily via gavage for 14 days measured on day 15 post last dose; type: organism-based; conditions: in vivo, 336 h
How it was run: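 Male rats, 5 per group, given vehicle or test compound at 50 mg/kg by daily oral gavage for 14 days. Mortality, clinical signs and hematology were monitored throughout. Toxicokinetics were sampled at 1, 3, 6 and 24 h post-dose on day 14. Necropsy was on day 15, with microscopic evaluation of bone marrow, ileum, duodenum, jejunum and liver.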

[28] = Total plasma concentration in Crl:CD(SD) rat at 50 mg/kg/day, po daily via gavage for 14 days measured on day 14 post last dose up to 24 hrs; type: ADME, organism-based; conditions: in vivo
[29] = target: CYP2C9 (Homo sapiens, UniProt P11712); assay: Inhibition of CYP2C9 (unknown origin) at 3 uM relative to control; type: ADME; how it was run: as §2
[30] = target: CYP3A4 (Homo sapiens, UniProt P08684); assay: Inhibition of CYP3A4 (unknown origin) at 3 uM relative to control; type: ADME; how it was run: as §2
[31] = system: Rattus norvegicus; assay: Toxicity in Crl:CD(SD) rat assessed as discolored/mottled liver at 50 mg/kg/day, po daily via gavage for 14 days measured on day 15 post last dose; type: organism-based; conditions: in vivo, 336 h
How it was run: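 Male rats, 5 per group, given vehicle or compound at 50 mg/kg/day by oral gavage for 14 days. Mortality, clinical signs and hematology monitored throughout. Necropsy on day 15 with microscopy of bone marrow, ileum, duodenum, jejunum and liver. Toxicokinetics at 1, 3, 6 and 24 h post-dose on day 14.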

[32] = system: Rhesus monkey; assay: In vivo drugmetabolism in non-human primate assessed as (R)-N-(3-Chloropyridin-2-yl)-4-(6-(methylamino)pyrazin-2-yl)-N-(piperidin-3-yl)benzamide formation; type: ADME, organism-based, Macaca mulatta
[33] = system: Rattus norvegicus; assay: In vivo drugmetabolism in rat assessed as (R)-N-(3-Chloropyridin-2-yl)-4-(6-(methylamino)pyrazin-2-yl)-N-(piperidin-3-yl)benzamide formation; type: ADME, organism-based

T2 sequence (Q12809 whole entry): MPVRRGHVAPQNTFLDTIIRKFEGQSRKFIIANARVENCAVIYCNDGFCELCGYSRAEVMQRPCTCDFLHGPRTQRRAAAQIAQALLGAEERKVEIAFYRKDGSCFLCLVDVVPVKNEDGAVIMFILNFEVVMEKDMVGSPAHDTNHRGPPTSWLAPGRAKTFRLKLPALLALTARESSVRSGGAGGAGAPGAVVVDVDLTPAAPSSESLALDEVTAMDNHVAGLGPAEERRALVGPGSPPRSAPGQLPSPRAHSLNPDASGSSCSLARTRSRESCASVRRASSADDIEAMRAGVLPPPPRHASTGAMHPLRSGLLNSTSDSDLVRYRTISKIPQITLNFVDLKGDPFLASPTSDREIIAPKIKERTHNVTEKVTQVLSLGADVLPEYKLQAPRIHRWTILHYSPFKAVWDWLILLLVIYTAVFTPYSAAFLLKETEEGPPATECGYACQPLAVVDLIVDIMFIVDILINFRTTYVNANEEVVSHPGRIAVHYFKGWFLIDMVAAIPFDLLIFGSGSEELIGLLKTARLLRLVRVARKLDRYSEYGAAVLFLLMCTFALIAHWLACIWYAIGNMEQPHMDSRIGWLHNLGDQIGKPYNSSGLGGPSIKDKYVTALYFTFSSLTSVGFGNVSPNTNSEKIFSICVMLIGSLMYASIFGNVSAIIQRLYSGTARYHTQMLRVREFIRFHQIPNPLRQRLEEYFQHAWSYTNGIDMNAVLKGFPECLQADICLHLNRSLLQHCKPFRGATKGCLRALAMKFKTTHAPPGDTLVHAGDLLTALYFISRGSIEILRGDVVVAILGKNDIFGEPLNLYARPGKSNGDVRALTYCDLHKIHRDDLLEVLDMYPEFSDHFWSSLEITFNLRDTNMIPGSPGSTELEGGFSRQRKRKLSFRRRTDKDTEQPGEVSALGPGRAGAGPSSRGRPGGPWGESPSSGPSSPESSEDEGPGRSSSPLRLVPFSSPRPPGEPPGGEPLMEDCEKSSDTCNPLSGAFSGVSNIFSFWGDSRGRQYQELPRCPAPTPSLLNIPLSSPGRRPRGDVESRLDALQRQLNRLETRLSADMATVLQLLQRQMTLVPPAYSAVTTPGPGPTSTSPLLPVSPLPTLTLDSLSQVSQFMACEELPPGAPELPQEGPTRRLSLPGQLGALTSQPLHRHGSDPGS
CYP3A4, sequence (P08684 whole entry): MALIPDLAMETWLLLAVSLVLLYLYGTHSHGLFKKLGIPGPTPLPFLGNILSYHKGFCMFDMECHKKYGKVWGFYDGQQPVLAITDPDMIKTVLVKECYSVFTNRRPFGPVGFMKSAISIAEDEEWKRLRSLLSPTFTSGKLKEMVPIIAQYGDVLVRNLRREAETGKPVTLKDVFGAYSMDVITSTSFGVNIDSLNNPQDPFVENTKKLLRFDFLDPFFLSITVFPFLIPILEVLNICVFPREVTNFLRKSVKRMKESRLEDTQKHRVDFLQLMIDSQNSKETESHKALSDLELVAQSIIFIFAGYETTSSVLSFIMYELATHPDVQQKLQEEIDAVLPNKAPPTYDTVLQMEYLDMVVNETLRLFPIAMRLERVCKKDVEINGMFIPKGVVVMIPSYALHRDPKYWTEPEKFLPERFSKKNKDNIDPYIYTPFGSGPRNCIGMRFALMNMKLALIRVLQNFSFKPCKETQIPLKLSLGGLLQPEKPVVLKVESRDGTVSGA
CYP2D6, sequence (P10635 whole entry): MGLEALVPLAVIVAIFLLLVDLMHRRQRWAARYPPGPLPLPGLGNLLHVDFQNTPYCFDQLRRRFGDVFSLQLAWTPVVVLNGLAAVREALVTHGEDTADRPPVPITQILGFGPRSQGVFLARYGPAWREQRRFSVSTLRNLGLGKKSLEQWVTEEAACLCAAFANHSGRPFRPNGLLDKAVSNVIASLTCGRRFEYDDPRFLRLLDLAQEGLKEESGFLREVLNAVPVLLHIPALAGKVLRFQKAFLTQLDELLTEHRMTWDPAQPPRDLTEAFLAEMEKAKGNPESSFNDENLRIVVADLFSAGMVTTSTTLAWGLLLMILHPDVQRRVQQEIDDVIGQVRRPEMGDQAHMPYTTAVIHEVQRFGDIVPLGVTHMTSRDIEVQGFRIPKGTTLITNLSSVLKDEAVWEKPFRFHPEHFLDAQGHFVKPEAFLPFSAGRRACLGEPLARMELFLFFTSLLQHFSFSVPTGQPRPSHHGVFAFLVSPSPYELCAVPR
CYP2C9, sequence (P11712 whole entry): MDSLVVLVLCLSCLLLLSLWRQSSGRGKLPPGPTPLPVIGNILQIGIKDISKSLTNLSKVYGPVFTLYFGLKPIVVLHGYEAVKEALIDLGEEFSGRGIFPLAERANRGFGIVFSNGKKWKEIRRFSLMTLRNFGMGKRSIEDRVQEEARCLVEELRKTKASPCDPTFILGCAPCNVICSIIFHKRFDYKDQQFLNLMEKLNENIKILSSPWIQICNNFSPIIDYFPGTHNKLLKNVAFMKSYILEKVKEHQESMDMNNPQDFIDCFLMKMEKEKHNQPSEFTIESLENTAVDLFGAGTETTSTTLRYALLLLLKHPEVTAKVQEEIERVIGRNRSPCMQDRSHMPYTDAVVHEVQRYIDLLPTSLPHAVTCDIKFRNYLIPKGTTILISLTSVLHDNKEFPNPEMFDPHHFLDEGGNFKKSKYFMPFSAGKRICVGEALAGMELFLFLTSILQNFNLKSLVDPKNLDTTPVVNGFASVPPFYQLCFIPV

## Cc1cnc2c(c1)nnn2-c1ccc(C(=O)N(c2ncccc2Cl)[C@@H]2CCCNC2)nc1
[1]
  Papp A→B: 1.3 ×10⁻⁶ cm/s
[2]
  IC50: 1.37 µM
[3]
  inhibition at 3 µM: < 13%
[4]
  fraction unbound: 0.24
[5]
  Activity: Non-Toxic
[6]
  Ki: 5.9 µM
[7]
  Ki: 63 µM
[8]
  IC50: 20 to 65 µM
[9]
  IC50: 3.6 µM
[10]
  Papp B→A: 19.9 ×10⁻⁶ cm/s
[11]
  IC50: > 20 µM
[12]
  inhibition at 3 µM: < 13%
[13]
  Cmax: 9660 ng/mL
[14]
  selectivity ratio: > 30
[15]
  microsomal CLint: 9.3 µL/min/mg
[16]
  Activity: Active
[17]
  NOAEL: 4.231 µM
[18]
  microsomal CLint: 15.1 µL/min/mg
[19]
  Cp(f): 175 nM
[20]
  Papp: 6.2 ×10⁻⁶ cm/s
[21]
  logD: 0.7
[22]
  Activity: Active
[23]
  Activity: Toxic
[24]
  IC50: 0.85 µM
[25]
  IC50: > 20 µM
[26]
  Activity: Toxic
[27]
  Activity: Non-Toxic
[28]
  concentration: 15.9 µM
[29]
  inhibition at 3 µM: < 13%
[30]
  inhibition at 3 µM: < 13%
[31]
  Activity: Toxic

## CN(C)c1cncc(-c2ccc(C(=O)N(c3ncccc3Cl)[C@@H]3CCCNC3)cc2)n1
[2]
  IC50: 2.97 µM
[6]
  Ki: 14.1 µM
[32]
  Drug metabolism: Metabolite_Notdetected
[8]
  IC50: 30.1 µM
[9]
  IC50: 43.2 µM
[15]
  microsomal CLint: 18.2 µL/min/mg
[33]
  Drug metabolism: Metabolite_Detected
[21]
  logD: 1.37
